Molecules are shown by their SMILES.

As a reminder, the Vd/F is the volume of distribution divided by bioavailability.

For series [1] the following is noted: cited from earlier work.
For series [2], the system named is albumin in human plasma. The following applies: cited from earlier work.
Series [3] relates to HIV. The settings on record: cited from earlier work.
For series [4] the following is noted: cited from earlier work. This is another data set of the same source.
A short description of series [5]: Population pharmacokinetic model of cabotegravir plasma concentrations. The following applies: for IIV of CL/F / IIV of F1 / IIV of KALA / IIV of KAoral / IIV of V2/F: interindividual variability; for Smoke on CL/F (fractional change of CL/F in current smokers): current smoker. Type of series: in vivo, human. The method in brief: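 Human plasma concentrations (23 926 from 1647 adults, HIV‑1‑infected and uninfected, 16 phase 1–3 studies; oral 10–60 mg, IM 200–800 mg) of the test compound were fitted in NONMEM (FOCE with interaction). The model was two‑compartment with first‑order oral and IM absorption and elimination, with a weight power function (shared exponents) on clearances and volumes. BQL data were handled by likelihood, with IOV on KALA/F1.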

The conditions of series [6]: cited from earlier work. This is another data set of the same source.
Where [7] appears, read: base model, typical subject of 76.6 kg.

Consider `C[C@@H]1CCO[C@H]2Cn3cc(C(=O)NCc4ccc(F)cc4F)c(=O)c(O)c3C(=O)N12` [DTG, dolutegravir], for which, in series [1], the “CL/F higher in current smokers” value is recorded as 16% and the “estimated absolute oral bioavailability higher in females than in males” value was 21%.

For `C[C@H]1CO[C@@H]2Cn3cc(C(=O)NCc4ccc(F)cc4F)c(=O)c(O)c3C(=O)N12` [CAB, Cabotegravir], in series [2], the “binding in human plasma (primarily to albumin)” value was above 99%. The “PA‐IC90, in vitro protein‐adjusted concentration resulting in 90% of the maximum inhibition of viral growth” value in series [3] was 0.166 µg/mL. Further, in series [4] (following oral dosing), the apparent clearance is on record as 0.21 L/h and the “apparent volume of distribution” value was 12.3 L. In series [4] (hepatic metabolism), the route of elimination result was “hepatic metabolism via UGT1A1 with a minor component by UGT1A9”. For the same compound, in series [5] (base model), the “IIV of CL/F” value is 24.9%, the “IIV of F1” value is on record as 17.2%, the “IIV of KALA” value came to 71.4% and the “IIV of KAoral” value turned out to be 61.4%. The “IIV of V2/F” value in series [5] (base model) is listed as 22.6%. The “BWT on V2/F and V3/F (exponent)” value in series [5] (base model, power function of baseline body weight) came to 0.675. In series [5] (setting [7]), the “CL/F, apparent central clearance” value came out at 0.16 L/h; the “KALA, absorption rate constant for LA IM injection” value is 0.000642 h⁻¹; the “KAoral, absorption rate constant for oral tablet” value came out at 1.12 h⁻¹. Besides, the “race and age as covariates of PK” value in series [5] (covariate evaluation, final model) is given as “not significant covariates”. In addition, in series [5] (final model), the “BWT on V2/F and V3/F (exponent)” value is reported as 0.702; the “KALA lower in females than males” value is 50.9%; the “KALA lower in subjects with BMI of 32.5 kg/m^2 (90th percentile) than BMI of 20.9 kg/m^2 (10th percentile)” value is 28.6%; the “KAoral, absorption rate constant for oral tablet” value stood at 1.41 h⁻¹. For the same compound, in series [5] (final model), the “Smoke on CL/F (fractional change of CL/F in current smokers)” value was determined as 17.4%, the “IIV of CL/F” value amounted to 23.3%, the “IIV of F1” value is 17.4% and the “IIV of KALA” value was found to be 57.9%. Besides, in series [5] (final model), the “IIV of KAoral” value came to 89.4% and the “IIV of V2/F” value came out at 20.3%. The “BMI exponent on KALA” value in series [5] (final model, BMI/25.4) is on record as −0.766. For the same compound, the “CL/F, apparent central clearance” value in series [5] (final model, BWT 76.6 kg, not current smoker) stood at 0.151 L/h. Moreover, in series [5] (final model, listed as cabotegravir), the “Smoke on CL/F (fractional change of CL/F in current smokers)” value was found to be 17.4%. Further, the “Female on KALA (fractional change)” value in series [5] (final model, female vs male) is −50.9%. Also, in series [5] (final model, male, unsplit injection, BMI 25.4, needle length 1.5 inch), the “KALA, absorption rate constant for LA IM injection” value came out at 0.000733 h⁻¹. For the same compound, in series [5] (final model, needle length/1.5 inch), the “NDL exponent on KALA” value is 0.478. Moreover, the Vd/F in series [5] (human, plasma, other: oral tablet and LA IM injection, modelled together, V2/F, apparent central compartment volume of distribution, base model, typical subject of 76.6 kg) was found to be 5.5 L. Also, the “dose proportionality of exposure” value in series [5] (oral 10 to 60 mg, LA 200 to 800 mg) is listed as “dose proportional”. For the same compound, in series [6], the permeability classification result is on record as “high permeability” and the solubility classification entry is on record as “low solubility”.

Values taken from publication PMC9543358 (British Journal of Clinical Pharmacology, 2022).
